# Active and inactive are the calls of the source. No cut-off for these calls is given here.
# Columns and labels:
# [1] = Association constant pKa of the compound; format: physicochemical
# Summary of the method: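 Ligand pKa by automated potentiometric titration with spectral scans in 0.1 M KCl at 25 ± 0.1 °C. pH was raised or lowered in 0.1-unit steps with KOH or HCl, and readings were taken once pH drifted by <0.001 over 3 s. A 1 min equilibration was used at each step before analysis of the titration data.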
# [2] = system: Glycine max; test: Inhibition of soybean lipoxygenase at 100 uM after 15 mins
# [3] = Inhibition of soybean lipoxygenase after 15 mins; design: species or system Glycine max
# [4] = Lipophilicity, log D of the compound at pH 7.4; format: physicochemical; conditions: buffer
# Summary of the method: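 After centrifugal separation, the loss of aqueous-phase absorbance gives the octanol/buffer concentration ratio.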
# [5] = Iron chelating activity of the compound; format: functional
# Summary of the method: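 Affinity is given as pM, the negative log of free Fe(III), at total metal 10⁻⁶ M and total ligand 10⁻⁵ M, pH 7.4. Stability constants come from automated potentiometric/spectrophotometric titration in 0.1 M KCl at 25 °C with 5 min equilibration per 0.1 pH step. Data analysed by pHab.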
# [6] = system: Glycine max; test: Inhibition of soybean lipoxygenase at 10 uM after 15 mins
# Summary of the method: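 Soybean lipoxygenase in 0.2 M borate buffer, pH 9, was pre-incubated 15 min with the compound (100 µM solution, 10 µM final in cuvette). The reaction was started with linoleic acid (1 mM). Linoleic hydroperoxide formation was followed at 234 nm for 10 min, and rates were computed using ε = 23600 M⁻¹ cm⁻¹.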
# [7] = molecular target: Tyrosine 3-monooxygenase (Rattus norvegicus) (UniProt P04177); test: Inhibition of tyrosine hydroxylase in rat striata at 10 uM after 20 mins
# Summary of the method: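 Rat striatal homogenate (1:9 in 0.32 M sucrose, about 3 mg tissue) in 0.5 M potassium phosphate, pH 6.0, with m-hydroxybenzylhydrazine, 1 mM 6,7-dimethyltetrahydropterine and chelator (1–100 µM). The reaction is started with L-tyrosine (0.4 mM final) for 20 min at 37 °C. L-DOPA is extracted on alumina and quantified by HPLC against α-methyldopa. Triplicate; non-enzymatic background measured using 3-iodotyrosine.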
# [8] = system: Cortical neurone; test: Neuroprotective activity against FeNTA-induced loss of synaptic integrity in rat cortical neurones assessed as damage to cell bodies at 30 uM by phase contrast microscopy; format: functional
# Chain of Tyrosine 3-monooxygenase (Rattus norvegicus) (P04177 whole entry): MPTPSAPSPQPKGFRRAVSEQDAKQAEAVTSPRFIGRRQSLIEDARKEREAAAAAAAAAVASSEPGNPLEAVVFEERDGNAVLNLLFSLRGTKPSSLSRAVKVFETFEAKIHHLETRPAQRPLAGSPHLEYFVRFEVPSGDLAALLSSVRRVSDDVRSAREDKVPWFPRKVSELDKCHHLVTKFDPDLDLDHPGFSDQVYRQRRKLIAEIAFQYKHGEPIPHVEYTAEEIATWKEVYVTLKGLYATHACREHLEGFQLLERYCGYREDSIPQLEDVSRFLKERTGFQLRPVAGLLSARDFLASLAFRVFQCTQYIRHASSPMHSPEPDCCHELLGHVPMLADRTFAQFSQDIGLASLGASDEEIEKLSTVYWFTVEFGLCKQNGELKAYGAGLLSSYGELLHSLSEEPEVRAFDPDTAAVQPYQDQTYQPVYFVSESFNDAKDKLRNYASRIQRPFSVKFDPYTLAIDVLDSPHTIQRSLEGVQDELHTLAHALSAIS
SMILES,pKa [1],inhibition [2] [%],EC50 [3] [µM],logD [4],Activity [5],inhibition [6] [%],Activity [7],Activity [8]
Cl.O=C(N[C@@H](Cc1ccccc1)C(=O)NCc1ccccc1)c1nccc(O)c1O,6,60,52,0.9,21.5,30.2,Active,–
CNC(=O)[C@H](C)NC(=O)c1nccc(O)c1O.Cl,6,61,66,-1.1,19.1,2.7,inactive,–
CC(C)CNC(=O)CNC(=O)c1nccc(O)c1O.Cl,6.2,70,44,-0.33,20.6,9.3,–,–
CC(C)CNC(=O)[C@H](C)NC(=O)c1nccc(O)c1O.Cl,6,71,37,-0.08,19.2,15.3,–,–
CCc1c(O)c(=O)ccn1CC,–,87.4,11,–,–,43,–,–
C[C@H](NC(=O)c1nccc(O)c1O)C(=O)NCc1ccccc1.Cl,6,54,80,0.03,18.9,3.3,inactive,Active
Cc1c(O)c(=O)ccn1C [DEFERIPRONE],–,58,64,–,–,–,–,–
CC(C)CNC(=O)[C@H](Cc1ccccc1)NC(=O)c1nccc(O)c1O.Cl,6,81,13,0.39,20.4,46.5,Active,–
Cl.O=C(CNC(=O)c1nccc(O)c1O)NCc1ccccc1,6.2,62,54,0.01,19.1,8.3,–,–
CNC(=O)CNC(=O)c1nccc(O)c1O.Cl,6.3,68,56,-1.42,20.8,19.3,–,–
CNC(=O)[C@H](Cc1ccccc1)NC(=O)c1nccc(O)c1O.Cl,6.1,71,25,-0.11,21.4,27.6,Active,–
